# Assay results published in PubChem BioAssay AID588392 (Broad Institute, 2011).
# Where “and” joins values, the source holds several entries; their conditions need not be identical. Equal entries are not always repeated.
# Target: Scavenger receptor class B member 1 (Mus musculus) (UniProt Q61009)
# Experiment: inhibition of HDL lipid transfer via mSR-BI – ldlA[mSR-BI] CHO cells, powder samples, set 2, dose response (AID 588392)
# Conditions: DiI-HDL uptake fluorescence, 3 h
# How it was run: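 assay system = SR-BI-overexpressing LDLR-null CHO cells | medium = Ham's F12 with 0.5% fatty acid-free BSA, 25 mM HEPES pH 7.4 | schedule = cell plating overnight before assay, 3 h DiI-HDL uptake at 37 °C | detection = DiI fluorescence, ex 550/em 595 nm, bottom read | control set = DMSO as neutral control, BLT-1 (1 µM) as positive control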
# Chain of Scavenger receptor class B member 1 (Mus musculus) (Q61009 whole entry, looked up): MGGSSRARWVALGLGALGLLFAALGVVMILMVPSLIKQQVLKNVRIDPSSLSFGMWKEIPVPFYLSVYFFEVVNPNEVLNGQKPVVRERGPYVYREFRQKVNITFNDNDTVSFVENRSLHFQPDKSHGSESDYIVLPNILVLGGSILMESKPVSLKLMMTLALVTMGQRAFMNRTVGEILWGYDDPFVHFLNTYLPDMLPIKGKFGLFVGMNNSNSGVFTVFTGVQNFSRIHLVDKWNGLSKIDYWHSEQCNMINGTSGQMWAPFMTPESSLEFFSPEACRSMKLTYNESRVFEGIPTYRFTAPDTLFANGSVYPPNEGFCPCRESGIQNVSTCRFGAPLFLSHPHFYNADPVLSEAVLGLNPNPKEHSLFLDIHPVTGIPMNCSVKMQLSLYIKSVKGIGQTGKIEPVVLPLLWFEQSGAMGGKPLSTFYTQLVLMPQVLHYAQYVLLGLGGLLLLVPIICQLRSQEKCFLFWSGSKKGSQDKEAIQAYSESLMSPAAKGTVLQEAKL
row,AC50,SMILES
1,40.8 nM,CCC(=O)N1CCc2cc(-c3csc(NC(=O)c4cccc(OC(F)(F)F)c4)n3)ccc21
2,10100 nM,CCC(=O)N1CCc2cc(-c3cnc(NC(=O)c4ccco4)[nH]3)ccc21
3,125 nM,CC(C(=O)NC1CCCC1)N(C(=O)Cn1nnc(-c2ccc(F)cc2)n1)C1CCCCC1 (centres undefined)
4,72.5 nM,COc1ccc(-c2nnn(CC(=O)N(C3CCCCC3)C(C)C(=O)NC3CCCC3)n2)cc1OC (centres undefined)
5,8.98 nM,COc1ccc(-c2nnn(CC(=O)N(CC(=O)NC3CCCC3)C3CCCCC3)n2)cc1OC
6,24.3 nM,CC(C(=O)NC1CCCC1)N(C(=O)Cn1nnc(-c2ccc3c(c2)OCO3)n1)C1CCCCC1 (centres undefined)
7,275 nM,CC(C(=O)NC1CCCC1)N(C(=O)Cn1nnc(-c2ccc(Cl)cc2)n1)C1CCCCC1 (centres undefined)
8,81 nM and 268 nM,C[C@@H]1CN([C@H](C)CO)C(=O)c2cc(NC(=O)Cc3cn(C)c4ccccc34)ccc2O[C@H]1CN(C)S(=O)(=O)c1ccc(Cl)cc1
9,186 nM,O=C(Nc1nc(-c2ccc3c(c2)CCN3C(=O)C2CC2)cs1)c1ccco1
10,493 nM,Cc1ccc(-c2nnn(CC(=O)N(C3CCCCC3)C(C)C(=O)NC3CCCC3)n2)cc1 (centres undefined)
11,379 nM,CC(C(=O)NC1CCCC1)N(C(=O)Cn1nnc(-c2cccc(F)c2)n1)C1CCCCC1 (centres undefined)
12,38 nM,CCC(=O)N1CCc2cc(-c3csc(NC(=O)c4ccc(F)c(OC)c4)n3)ccc21
13,7.1 nM,CCCCCCC1CCC/C1=N\NC(N)=S (centres undefined)
14,180 nM,COc1cccc(-c2nnn(CC(=O)N(C3CCCCC3)C(C)C(=O)NC3CCCC3)n2)c1 (centres undefined)
15,44.7 nM,O=C(Nc1nc(-c2ccc3c(c2)CCN3)cs1)c1ccco1

# Further lines, the molecule ahead of its results:
row,SMILES,AC50
1,CS(=O)(=O)N1CCc2cc(-c3csc(NC(=O)c4ccco4)n3)ccc21,386 nM
2,CCC(=O)N1CCc2cc(-c3coc(NC(=O)c4ccco4)n3)ccc21,18900 nM
3,CC(C)C(=O)N1CCc2cc(-c3csc(NC(=O)c4ccco4)n3)ccc21,238 nM
4,CCC(=O)N1CCc2cc(-c3csc(NC(=O)c4ccco4)n3)ccc21,53.7 nM
5,CCC(=O)N1CCc2cc(-c3csc(NC(=O)c4cc(OC)cc(OC)c4)n3)ccc21,4.33 nM
6,CCC(=O)N1CCc2cc(-c3csc(NC(=O)c4cccc(OC)c4)n3)ccc21,39.9 nM
7,CCC(=O)N1CCc2cc(-c3cnc(NC(C)=O)[nH]3)ccc21,1700 nM
8,O=C(CN(C(=O)Cn1nnc(-c2ccc3c(c2)OCO3)n1)C1CCCCC1)NC1CCCC1,12.6 nM
9,CCC(=O)N1CCc2cc(-c3coc(N)n3)ccc21,20000 nM
10,CC(C(=O)NC1CCCC1)N(C(=O)Cn1nnc(-c2ccccc2Cl)n1)C1CCCCC1 (centres undefined),3810 nM
11,COc1ccc(-c2cc(CC(=O)N(C3CCCCC3)C(C)C(=O)NC3CCCC3)no2)cc1OC (centres undefined),15.4 nM
12,CC(C(=O)NC1CCCC1)N(C(=O)Cn1nnc(-c2ccccc2F)n1)C1CCCCC1 (centres undefined),617 nM
13,COC(=O)N1CCc2cc(-c3csc(NC(=O)c4ccco4)n3)ccc21,6840 nM
14,CCC(=O)N1CCc2cc(-c3csc(NC(=O)c4cccc(OC)n4)n3)ccc21,528 nM
